Screening data deposited in PubChem by several laboratories.
Sampled rows, rich in hits. Any-hit rate of the full collection: about 3.1%.
PAFAH1B2 FP inh – inhibitors of human PAFAH1B2. P68402. recombinant PAFAH1B2, FP-rhodamine activity probe, fluorescence polarization. inhibition, % at 3.39 µM. actives 1.2% (n = 340,000). AID 492953;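 active = inhibition above the mean of all tested compounds plus 3 SD, cut at about 24% in these data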
Target sequence (P68402 whole entry, looked up): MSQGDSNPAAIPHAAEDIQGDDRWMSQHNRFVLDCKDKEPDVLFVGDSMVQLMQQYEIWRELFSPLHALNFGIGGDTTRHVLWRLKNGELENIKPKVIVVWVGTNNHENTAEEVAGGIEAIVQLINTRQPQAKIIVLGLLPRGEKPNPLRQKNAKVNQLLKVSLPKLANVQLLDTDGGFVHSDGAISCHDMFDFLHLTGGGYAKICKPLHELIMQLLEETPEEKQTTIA
PAFAH2 inh – inhibitors of human PAFAH2; inhibition, % at 3.39 µM; recombinant PAFAH2, FP-rhodamine activity probe, fluorescence polarization; actives 0.99% (n = 340,000); Q99487; AID 492956;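 active = inhibition above the mean over all tested compounds plus 3 SD, cut at about 30% in these data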;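 note: inhibitors block probe labeling of enzyme so polarization drops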
PAFAH1B3 FP inh – blocks human PAF acetylhydrolase 1B catalytic subunit 3; inhibition, % at 3.39 µM; recombinant PAFAH1B3, FP-rhodamine probe, fluorescence polarization; actives 0.28% (n = 340,000); Q15102;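 active = inhibition above the screen-wide average of all tested compounds plus 3 SD, cut at about 25% in these data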
pPAFAH inh – pPAFAH (human) enzyme inhibition; Q13093; recombinant pPAFAH, FP-rhodamine probe fluorescence polarization; inhibition, % at 3.39 µM; actives 1.5% (n = 330,000); AID 463082;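 active = inhibition above the mean inhibition across the screen plus 3 SD, cut at about 25% in these data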;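 note: inhibitors block binding of the rhodamine activity-based probe so polarization drops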
Target sequence (Q13093 whole entry, looked up): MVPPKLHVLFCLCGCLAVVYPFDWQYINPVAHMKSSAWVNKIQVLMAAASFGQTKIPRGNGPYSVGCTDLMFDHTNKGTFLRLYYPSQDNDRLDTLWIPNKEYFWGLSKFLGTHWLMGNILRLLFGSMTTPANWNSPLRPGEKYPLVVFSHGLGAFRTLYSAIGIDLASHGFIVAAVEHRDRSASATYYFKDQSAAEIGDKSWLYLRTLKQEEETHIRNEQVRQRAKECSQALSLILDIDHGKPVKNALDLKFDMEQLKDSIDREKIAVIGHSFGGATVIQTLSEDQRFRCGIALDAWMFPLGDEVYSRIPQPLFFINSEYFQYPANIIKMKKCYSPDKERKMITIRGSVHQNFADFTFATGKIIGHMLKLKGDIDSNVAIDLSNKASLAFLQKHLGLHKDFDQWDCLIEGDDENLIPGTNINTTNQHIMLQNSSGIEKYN
Apaf-1 inh – blocks human Apaf-1 apoptosome activity; O14727; inhibition, % at 20 µM; reconstituted apoptosome caspase-3 activity, DEVD-Rh110 fluorescence; actives 0.71% (n = 330,000); active = inhibition of at least 40% at 20 µM
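Medium: Hepes buffer, pH 7.5 / System: biochemical Apaf-1 apoptosome reconstitution / Measured by: Rh110 fluorescence, excitation 480 nm, emission 540 nm / Times: compound with Apaf-1, dATP, procaspase-3 30 min, then 50 min reaction, room temperature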
Apaf-1 inh conf – confirmation of Apaf-1 inhibitors | shares compounds with Apaf-1 inh | reconstituted apoptosome, caspase-3 DEVD-Rh110 fluorescence | inhibition, % at 20 µM | actives 25% (n = 1,800);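 active = mean inhibition of at least 40% at 20 µM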
Rh110 interf inh – interferes with Rh110 fluorescence, flagging false Apaf-1 inhibitors | shares compounds with Apaf-1 inh | Rh110 fluorescence interference, quenched caspase reaction | activation (fluorescence interference), % at 20 µM | 1,800 tested, under 10 active | AID 504615;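 active = signal rise of 40% or more at 20 µM, treated as a fluorescence artifact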
Apaf1 inh interf – shows fluorescence interference in the Apaf-1 inhibitor assay format. 460 tested, under 10 active. IC50, µM. shares compounds with Apaf-1 inh. fluorescence interference counterscreen, Apaf-1 assay format; call rule not given here
Each line names hits and unclear results; the compound was inactive in the other large screens (follow-up assays come after a bar, where shown).

CC1CC2(CCCCC2)N2C(=O)C(=O)c3cccc1c32 (stereo not drawn)	Apaf-1 inh 41.0 | Apaf-1 inh conf 40.7 | Rh110 interf inh inactive | Apaf1 inh interf inactive
COc1ccc(S(=O)(=O)N2CCC(C(=O)NC(c3nc4ccccc4[nH]3)C(C)C)CC2)cc1 (stereo not drawn)	none
COc1cccc(-c2[nH]nc3c2C(c2ccsc2)C(C#N)=C(N)O3)c1 (stereo not drawn)	Apaf-1 inh 60.0 | Apaf-1 inh conf inactive | Rh110 interf inh inactive
O=C(COC(=O)c1cc(=O)[nH]c2ccccc12)NCc1ccc(Cl)cc1	none
COC(=O)c1ccc(-c2ncc(-c3cccc4ccccc34)o2)cc1	Apaf-1 inh 42 | Apaf-1 inh conf inactive | Rh110 interf inh inactive
COCCN(Cc1ccccc1)C(=O)c1cccc(S(=O)(=O)N2CCN(c3ccccc3)CC2)c1	Apaf-1 inh 42.6 | Apaf-1 inh conf 42.0 | Rh110 interf inh inactive | Apaf1 inh interf inactive
O=C1C(NS(=O)(=O)c2cccs2)=C(N2CCN(c3cccc(C(F)(F)F)c3)CC2)C(=O)c2ccccc21	Apaf-1 inh 47.5 | Apaf-1 inh conf inactive | Rh110 interf inh inactive
[O-][n+]1cccc2c(Br)cc(Br)c(O)c21	pPAFAH inh 34, Apaf-1 inh 73 | Apaf-1 inh conf inactive | Rh110 interf inh inactive
C=CCn1c(=S)[nH]c2cc(C(=O)Nc3ccc(F)cc3)ccc2c1=O	none
O=C(c1ccc(Cl)c(S(=O)(=O)N2CCCCCC2)c1)N1CCCC(C(F)(F)F)C1 (stereo not drawn)	Apaf-1 inh 59.6 | Apaf-1 inh conf inactive | Rh110 interf inh inactive
COc1cc(Br)c(C(=O)c2nccc3cc(OC)c(OC)cc23)cc1OC	PAFAH2 inh 40, PAFAH1B3 FP inh 67, Apaf-1 inh 89 | Apaf-1 inh conf 79 | Rh110 interf inh inactive | Apaf1 inh interf inactive
O=C1C(NS(=O)(=O)c2cccs2)=C(N2CCN(Cc3ccccc3)CC2)C(=O)c2ccccc21	Apaf-1 inh 51.0 | Apaf-1 inh conf inactive | Rh110 interf inh inactive
O=c1c2ccccc2[nH]c(=S)n1CCCN1CCC(Cc2ccccc2)CC1	none
COc1cc2c(c(OC)c1O)C(=O)CO2	none
COc1cc2sc3ccc(-c4ccc(N(C)C)nc4)cc3c(=O)c2cc1OC	Apaf-1 inh 43.9 (no result: PAFAH1B2 FP inh, PAFAH2 inh, PAFAH1B3 FP inh) | Apaf-1 inh conf inactive | Rh110 interf inh inactive
O=c1cc(O)c2ccc(O)cc2o1	none
COc1cc2nc(CN3CCOCC3)n(CC(=O)NCC(F)(F)F)c(=O)c2cc1OC	none
Cc1ccc(-c2c3c(nc4sc(C(N)=O)c(N)c24)CCCC3)o1	none
Cc1ccc(C(=O)N/N=C/c2ccc(-c3ccccc3[N+](=O)[O-])o2)cn1	Apaf-1 inh 75 | Apaf-1 inh conf inactive | Rh110 interf inh inactive
CCn1nc(C)c(CNC(=O)C2CCC(=O)N(Cc3ccc(Cl)cc3)C2)c1C (stereo not drawn)	none
CCOC(=O)c1c(C)c2c(=O)[nH]cnc2n1-c1ccccc1	Apaf-1 inh 58 | Apaf-1 inh conf inactive | Rh110 interf inh inactive
CC(=O)Nc1cccc(C(=O)NC(C)c2ccc(-n3ccnc3)cc2)c1 (stereo not drawn)	Apaf-1 inh 40.7 | Apaf-1 inh conf inactive | Rh110 interf inh inactive
CN1c2cccc3cccc(c23)N(C)C1(C)C	Apaf-1 inh 46 | Apaf-1 inh conf inactive | Rh110 interf inh inactive
COc1cccc(NC(=O)CN(C)CC(=O)Nc2ccc(C)c(S(=O)(=O)N3CCOCC3)c2)c1	none (no result: pPAFAH inh, Apaf-1 inh)
O=C(Nc1ccccc1N1CCCC1)C1CCN(S(=O)(=O)c2cccc(C(F)(F)F)c2)CC1	Apaf-1 inh 42 | Apaf-1 inh conf inactive | Rh110 interf inh inactive
NC1=NC[C@H](Cc2ccccc2)N1CCc1cc(C(F)(F)F)cc(C(F)(F)F)c1	Apaf-1 inh 53.5 | Apaf-1 inh conf inactive | Rh110 interf inh inactive
O=C(CCN1C(=O)/C(=C\c2cccs2)SC1=S)Nc1ccc(C(=O)O)cc1	none
Cc1cc(NC(=O)CSCC(=O)Nc2ccc(C)c(C)c2)no1	Apaf-1 inh 54 | Apaf-1 inh conf inactive | Rh110 interf inh inactive
O=c1[nH]c(CN2CCc3ccccc3C2)nc2ccccc12	Apaf-1 inh 65 | Apaf-1 inh conf inactive | Rh110 interf inh inactive
CC1(C)CC(=O)c2c(-c3cccnc3)n[nH]c2C1	Apaf-1 inh 43 | Apaf-1 inh conf inactive | Rh110 interf inh inactive
C[C@@H](CN=[N+]=[N-])CN1CC[C@H](C(C)(C)C)CCC1=O	none
CN(C)C(=O)c1ccc(NC(=O)COc2cccc(Oc3ccccc3)c2)cc1	Apaf-1 inh 61 | Apaf-1 inh conf inactive | Rh110 interf inh inactive
Cc1sc2ncnc(N3CCC(C(=O)N(C)CC(=O)Nc4ccccc4Cl)CC3)c2c1C	Apaf-1 inh 60 | Apaf-1 inh conf inactive | Rh110 interf inh inactive
O=C(COC(=O)C1CCC1)NCc1ccccc1Cl	none
CCN(CCO)c1ccc(NC(=S)Nc2cccc(S(=O)(=O)N(C)C)c2)cc1	Apaf-1 inh 43 | Apaf-1 inh conf inactive | Rh110 interf inh inactive
CC(=O)Nc1ccc(C(=O)COC(=O)c2cc(C)oc2C)c(F)c1	none
Cc1ccc(NC(=O)COC(=O)Cc2ccsc2)cc1S(=O)(=O)N(C)C	none
COc1ccc(CNC(=O)Cn2c(=O)n(CC(=O)N3CCCCC3)c(=O)c3sccc32)cc1	none
Cc1ccc(-c2nn3c(-c4ccco4)nnc3c3ccccc23)cc1S(=O)(=O)NCC1CCCO1 (stereo not drawn)	Apaf-1 inh 66 | Apaf-1 inh conf 83 | Rh110 interf inh inactive | Apaf1 inh interf inactive
CC(C)(C)c1ccc(S(=O)(=O)/N=C2\C=C(NS(=O)(=O)c3ccccc3)C(=O)c3ccccc32)cc1	PAFAH1B2 FP inh 41, Apaf-1 inh 46 | Apaf-1 inh conf 53 | Rh110 interf inh inactive | Apaf1 inh interf inactive
CC(C)[C@H](NS(=O)(=O)c1ccccc1)C(=O)Nc1ccccc1N1CCOCC1	none
Cc1cc(C(C)(C)C)cc(C)c1S(=O)(=O)N1CCN(C(=O)c2cc([N+](=O)[O-])c[nH]c2=O)CC1	none
CCOc1ncccc1C(=O)OCC(=O)Nc1c(C)cccc1C	none
O=C(c1ccc2ncsc2c1)N1CCCC(C(F)(F)F)C1 (stereo not drawn)	Apaf-1 inh 42.3 | Apaf-1 inh conf inactive | Rh110 interf inh inactive
Cn1c(C(=O)NCCN2CCCCCC2)cc2c(=O)n(C)c3ccccc3c21	Apaf-1 inh 43 | Apaf-1 inh conf inactive | Rh110 interf inh inactive
CC1CN(C(=O)c2cccc(S(=O)(=O)NCc3ccccc3)c2)CC(C)O1 (stereo not drawn)	Apaf-1 inh 54.2 | Apaf-1 inh conf inactive | Rh110 interf inh inactive
